The record followed here is ChEMBL document CHEMBL4024715, “An in vitro and in vivo evaluation of new potential trans-sialidase inhibitors of Trypanosoma cruzi predicted by a computational drug repositioning method” (Eur J Med Chem, 2017).

Data set [1] has as its system Trypanosoma cruzi. In words: Trypanocidal activity against trypomastigote stage of Trypanosoma cruzi INC-5 infected in NIH mouse blood assessed as parasite lysis at 50 ug/ml after 24 hrs by optical microscopic method relative to control. The format is functional. The method in brief:
(§1)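 Blood from infected NIH mice was taken by cardiac puncture at peak infection and adjusted to 1×10^6 trypomastigotes/mL. Compounds came from 10 mg/mL DMSO stocks diluted in water; final DMSO below 1%. Incubation was 24 h at 4 °C. Controls were DMSO/H₂O 1:99, untreated blood and reference drug. Trypomastigotes in 5 µL blood were counted by the Brener method at 40×. Percent lysis was taken versus the negative control, with three runs per strain.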

The test system of data set [2] is Trypanosoma cruzi. In words: Trypanocidal activity against trypomastigote stage of Trypanosoma cruzi INC-5 infected in NIH mouse blood after 24 hrs by optical microscopic method. As to conditions: INC-5, Blood. The format is functional.
Data set [3] has as its system Trypanosoma cruzi. In words: Trypanocidal activity against trypomastigote stage of Trypanosoma cruzi NINOA infected in NIH mouse blood assessed as parasite lysis at 50 ug/ml after 24 hrs by optical microscopic method relative to control. It counts as functional. The procedure, abridged:
as §1

The test system of data set [4] is Trypanosoma cruzi. In words: Trypanocidal activity against trypomastigote stage of Trypanosoma cruzi NINOA infected in NIH mouse blood after 24 hrs by optical microscopic method.
In data set [5] the target is T1, Trans-sialidase (Trypanosoma cruzi) (UniProt Q26964).
T1 sequence (whole entry): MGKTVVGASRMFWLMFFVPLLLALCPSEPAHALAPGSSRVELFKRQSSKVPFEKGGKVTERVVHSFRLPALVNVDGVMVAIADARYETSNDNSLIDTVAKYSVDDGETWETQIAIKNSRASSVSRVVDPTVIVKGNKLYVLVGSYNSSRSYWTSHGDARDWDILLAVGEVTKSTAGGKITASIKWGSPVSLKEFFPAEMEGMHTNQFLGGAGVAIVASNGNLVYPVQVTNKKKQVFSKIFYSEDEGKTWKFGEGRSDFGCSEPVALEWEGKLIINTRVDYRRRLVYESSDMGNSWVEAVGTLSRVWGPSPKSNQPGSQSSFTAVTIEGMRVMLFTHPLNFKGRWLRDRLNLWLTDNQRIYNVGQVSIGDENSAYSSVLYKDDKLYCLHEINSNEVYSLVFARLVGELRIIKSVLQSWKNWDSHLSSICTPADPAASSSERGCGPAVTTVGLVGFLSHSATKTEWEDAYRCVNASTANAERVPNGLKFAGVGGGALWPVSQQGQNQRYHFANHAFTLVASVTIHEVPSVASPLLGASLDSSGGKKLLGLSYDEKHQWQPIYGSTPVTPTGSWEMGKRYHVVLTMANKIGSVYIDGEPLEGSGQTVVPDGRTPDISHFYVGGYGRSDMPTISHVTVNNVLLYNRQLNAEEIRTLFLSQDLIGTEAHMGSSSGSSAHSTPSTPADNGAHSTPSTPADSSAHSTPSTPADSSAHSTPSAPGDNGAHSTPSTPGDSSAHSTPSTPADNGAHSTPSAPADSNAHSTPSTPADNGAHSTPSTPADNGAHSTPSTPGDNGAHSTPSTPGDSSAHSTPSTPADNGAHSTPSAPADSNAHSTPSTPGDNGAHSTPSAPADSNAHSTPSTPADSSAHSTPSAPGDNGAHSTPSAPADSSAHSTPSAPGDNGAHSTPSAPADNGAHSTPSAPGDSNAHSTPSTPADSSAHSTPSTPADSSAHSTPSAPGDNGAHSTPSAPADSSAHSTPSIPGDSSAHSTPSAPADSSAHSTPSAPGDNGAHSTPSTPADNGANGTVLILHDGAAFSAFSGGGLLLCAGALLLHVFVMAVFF
As to the kind of experiment: Inhibition of Trypanosoma cruzi trans-sialidase at 1 mM using N-acetyllactosamine as substrate in presence of 3'-sialyllactose measured after 15 mins by HPAEC-PAD relative to control. The procedure, abridged:
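Purified T. cruzi Ts (300 ng) incubated 15 min at room temperature in 20 mM Tris-HCl pH 7, 30 mM NaCl with 1 mM 3'-sialyllactose donor, 1 mM N-acetyllactosamine acceptor and 1 mM inhibitor. Water-insoluble compounds added from 10 mM DMSO stock; DMSO-only control. Samples diluted 12-fold and analysed by HPAEC-PAD. Inhibition from 3'-sialyl-N-acetyllactosamine relative to total sialylated products, with vs without compound.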

Data set [6] in a line: Solubility of the compound in water. Conditions: buffer. It counts as physicochemical.
The subject of data set [7] is Trypanosoma cruzi. In words: Trypanocidal activity against bloodstream form of Trypanosoma cruzi NINOA infected in NIH mouse assessed as reduction in parasitemia at 100 mg/kg, po measured at 2 to 4 hrs post dose by microscopic method. It counts as functional, organism-based. The method in brief:
(§2)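 Groups of five female NIH mice (20-25 g) infected intraperitoneally with 2×10^5 bloodstream trypomastigotes. At peak parasitemia (days 19-24), compounds suspended in 4% gum arabic were given orally, 100 mg/kg total dose. Vehicle-only controls. Tail blood examined microscopically at 2, 4 and 6 h after dosing. Parasitemia reduction scored against trypomastigote counts at each interval.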

In data set [8] the test system is Trypanosoma cruzi. As to the kind of experiment: Trypanocidal activity against bloodstream form of Trypanosoma cruzi NINOA infected in NIH mouse assessed as reduction in parasitemia at 100 mg/kg, po measured at 6 hrs post dose by microscopic method. It counts as functional, organism-based. The procedure, abridged:
as §2

Data set [9] has as its system Trypanosoma cruzi. As to the kind of experiment: Trypanocidal activity against bloodstream form of Trypanosoma cruzi NINOA infected in NIH mouse assessed as reduction in parasitemia at 100 mg/kg, po measured at 4 hrs post dose by microscopic method relative to control. It counts as functional. Details: scale not given: the % may be the effect or the level left. The method in brief: as §2

For data set [10], the system named is Trypanosoma cruzi. As to the kind of experiment: Trypanocidal activity against bloodstream form of Trypanosoma cruzi INC-5 infected in NIH mouse assessed as reduction in parasitemia at 100 mg/kg, po measured up to 6 hrs post dose by microscopic method. The format is functional, organism-based. The method in brief: as §2
In data set [11] the test system is Trypanosoma cruzi. As to the kind of experiment: Trypanocidal activity against bloodstream form of Trypanosoma cruzi NINOA infected in NIH mouse assessed as reduction in parasitemia at 100 mg/kg, po measured up to 6 hrs post dose by microscopic method. The format is functional, organism-based. The procedure, abridged: as §2
Data set [12] concerns Trypanosoma cruzi. As to the kind of experiment: Trypanocidal activity against bloodstream form of Trypanosoma cruzi INC-5 infected in NIH mouse assessed as reduction in parasitemia at 100 mg/kg, po measured at 2 to 4 hrs post dose by microscopic method. The format is functional, organism-based. The procedure, abridged:
as §2

Data set [13] has as its system Trypanosoma cruzi. In words: Trypanocidal activity against bloodstream form of Trypanosoma cruzi INC-5 infected in NIH mouse assessed as reduction in parasitemia at 100 mg/kg, po measured at 6 hrs post dose by microscopic method. The format is functional, organism-based. The procedure, abridged: as §2

Values after ≈ are worked out from the molar mass of the structure shown. Active and inactive are the calls of the source. The rule behind the calls is not given here.

In general, LC50 refers to the concentration lethal to half of the exposed cells or organisms. The inhibition is the share of the control response that was lost under treatment. As to `COc1cc2nc(N3CCN(C(=O)C4COc5ccccc5O4)CC3)nc(N)c2cc1OC.CS(=O)(=O)O` (stereo not given) [DOXAZOSIN MESYLATE], the results for the Activity in data set [1] and in [3] were 89% and 97%, respectively. The LC50 in data set [2] was determined as 14.7 µg/mL; in [4], 12.9 µg/mL. Further, the inhibition in [5] worked out at 5.3%. Also, the solubility result in data set [6] was “Insoluble”.
Regarding `O=C(O)c1cc(/N=N/c2ccc(S(=O)(=O)Nc3ccccn3)cc2)ccc1O` [SULFASALAZINE], the Activity was found to be 10% in data set [1], 92% in data set [3] and 60% in data set [9]. In data set [4], this molecule showed an LC50 of 19.3 µg/mL (≈ 48.4 µM). Also, the inhibition in data set [5] was found to be 37.6%. Besides, in [7], the result was Active. In addition, the result in data set [8] was inactive. In data set [6], the solubility result is listed as “Insoluble”.
As to `COC(=O)Nc1nc2cc(C(=O)c3ccc(F)cc3)ccc2[nH]1` [FLUBENDAZOLE], the Activity in data set [1] was determined as 42%; in data set [3], 41%. In addition, the inhibition entry in data set [5] is “inactive”. Further, the solubility result in data set [6] is listed as “Insoluble”.
Turning to `NC(=O)c1cc[n+](CC2=C(C(=O)[O-])N3C(=O)[C@@H](NC(=O)[C@@H](c4ccccc4)S(=O)(=O)[O-])[C@H]3SC2)cc1.[Na+]` [CEFSULODIN SODIUM], the figures for the Activity in [1] and in [3] were 14% and 87%, respectively. In data set [4], this molecule registered an LC50 of 16.6 µg/mL.
With `O=C(O)C(O)C(O)C(=O)O.O=C(c1ccc(F)cc1)C1CCN(CCn2c(=O)[nH]c3ccccc3c2=O)CC1` [KETANSERIN TARTRATE], the Activity in data set [1] came out at 73%; in data set [3] it was 89%. For the same molecule, the results for the 50% lethal concentration (LC50) in data set [2] and in [4] were 18.4 µg/mL and 13.6 µg/mL, respectively.
Turning to `O=C(Cn1ccnc1[N+](=O)[O-])NCc1ccccc1` [BENZNIDAZOLE], the Activity in data set [1] is 56%; in data set [3], 69%. Also, the LC50 in [2] stood at 40.6 µg/mL (≈ 156 µM); in data set [4] it was 46.6 µg/mL (≈ 179 µM). The result in data set [10] and in data set [11] was Active.
For `CCN1CCN(C(=O)N[C@@H](C(=O)N[C@@H]2C(=O)N3C(C(=O)[O-])=C(CSc4nnnn4C)CS[C@H]23)c2ccc(O)cc2)C(=O)C1=O.[Na+]` [CEFOPERAZONE SODIUM], the figures for the Activity in data set [1] and in data set [3] were 71% and 64%, respectively. Moreover, the LC50 turned out to be 23 µg/mL in [2] and 25.8 µg/mL in data set [4]. Besides, the inhibition in data set [5] was determined as 10.1%. Also, the result in data set [12] and in data set [7] was Active. In addition, the result in data set [13] and in data set [8] was inactive.
With `CC(C)(C)c1ccc(C(O)CCCN2CCC(C(O)(c3ccccc3)c3ccccc3)CC2)cc1` (stereo not given) [TERFENADINE], the Activity in data set [1] and in data set [3] was 100% in each case. In addition, the LC50 in data set [2] was 4.5 µg/mL (≈ 9.54 µM); in data set [4], 16.3 µg/mL (≈ 34.6 µM). The inhibition in data set [5] was found to be 8.2%. Further, the result in data set [12] and in data set [7] was Active. Further, the result in data set [13] and in data set [8] was inactive. In addition, in data set [6], the solubility result is listed as “Insoluble”.
Take `NC(=O)c1cc[n+](CC2=C(C(=O)[O-])N3C(=O)[C@@H](NC(=O)[C@@H](c4ccccc4)S(=O)(=O)O)[C@H]3SC2)cc1`: in data set [5], the inhibition result is “inactive”. The result in data set [7] was Active. The result in data set [8] was inactive.
Consider `CC1CS(=O)(=O)CCN1/N=C/c1ccc([N+](=O)[O-])o1` (stereo not given) [NIFURTIMOX], for which the Activity is given as 51% in data set [1] and 66% in [3].
